According to ChEMBL document CHEMBL5150070, “Tricyclic SpiroLactams Kill Mycobacteria In Vitro and In Vivo by Inhibiting Type II NADH Dehydrogenases” (J Med Chem, 2022):
Converted amounts (≈) assume the structure as drawn. The source made the active and inactive calls. No cut-off for these calls is given here.

Experiments:
Mycobacterium marinum [1] = experiment: In vivo antimycobacterial efficacy in Mycobacterium marinum expressing Wasabi infected zebrafish larvae assessed as prolongation of survival time at 4.8 uM treated for 4 days after 1 day post infection; format: functional; conditions: time 4 day
Mycobacterium marinum [2] = experiment: in vivo antimycobacterial efficacy in Mycobacterium marinum infected zebrafish larvae assessed as reduction in bacterial burden at 0.25 to 2 micog/ml measured after 2 to 4 days off post infection; format: functional, organism-based; conditions: time 2-4 day
[3] = tested on: Mycobacterium tuberculosis; experiment: Antimycobacterial activity against Mycobacterium tuberculosis H37Rv infected in human A-THP1 macrophages assessed as viability of infected macrophages incubated for 96 hrs by fluorescence microplate assay; format: functional, organism-based
Method in brief: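 THP-1 cells differentiated with 50 ng/mL PMA for 72 h, infected with log-phase H37Rv (MOI 10, 2 h), and extracellular bacteria killed with 50 µg/mL amikacin for 1 h. Cells detached and seeded at 5×10⁵/mL in RPMI-10% FBS with PMA onto pre-dispensed compound, 96 h at 37°C, 5% CO₂. Macrophage viability by 0.05% resazurin fluorescence.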

[4] = tested on: Mycobacterium tuberculosis; experiment: Inhibition of Ndh2 in Mycobacterium tuberculosis assessed as increase in NADH/NAD+ ratio at 600 nM measured after 24 hrs
Method in brief: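 Mid-log H37Rv diluted to OD600 0.3 and exposed to compound at 37°C for 2 and 24 h. Pellets extracted in 0.2 M HCl (NAD⁺) or 0.2 M NaOH (NADH), bead-milled, heated 55°C 10 min, neutralised. NAD/NADH-Glo luminescence read against an NADH standard curve, corrected for OD600. Three independent experiments, duplicate technical replicates.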

Mycobacterium marinum [5] = experiment: Antibiotic activity against Mycobacterium marinum M strain assessed as reduction in bacterial cell growth by measuring resazurin reduction incubated for 6 days by fluorescence microplate based assay; format: functional; conditions: 144 h, time 6 day
Pseudomonas aeruginosa = experiment: Antibiotic activity against Pseudomonas aeruginosa POA1 assessed as reduction in bacterial cell growth by measuring resazurin reduction incubated for 6 days by fluorescence microplate based assay; format: functional; conditions: POA1, 144 h, time 6 day
[6] = biological target: T1, Type II NADH:quinone oxidoreductase NdhA (Mycobacterium tuberculosis, UniProt P95200); experiment: Inhibition of Mycobacterium smegmatis MC2 155 recombinant ndhA assessed as rate of NADH oxidation in the presence of an electron acceptor menadione; set-up: species or system Mycolicibacterium smegmatis
T1 sequence (P95200 whole entry): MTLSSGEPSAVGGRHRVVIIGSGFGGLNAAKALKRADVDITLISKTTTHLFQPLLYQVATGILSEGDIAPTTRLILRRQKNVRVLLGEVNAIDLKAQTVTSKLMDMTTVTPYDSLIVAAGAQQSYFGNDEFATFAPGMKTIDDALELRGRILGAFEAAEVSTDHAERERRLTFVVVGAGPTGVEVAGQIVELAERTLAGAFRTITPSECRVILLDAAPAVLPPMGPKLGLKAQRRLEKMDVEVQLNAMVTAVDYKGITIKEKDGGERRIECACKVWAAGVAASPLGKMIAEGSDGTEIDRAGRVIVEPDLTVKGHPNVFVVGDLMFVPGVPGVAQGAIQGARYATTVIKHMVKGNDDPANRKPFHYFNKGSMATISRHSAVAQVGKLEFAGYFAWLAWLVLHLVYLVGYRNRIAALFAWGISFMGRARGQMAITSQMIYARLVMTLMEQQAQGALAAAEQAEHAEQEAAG

Mycobacterium avium = experiment: Antibiotic activity against Mycobacterium avium TMC 724, ATCC-25291 assessed as reduction in bacterial cell growth by measuring resazurin reduction incubated for 6 days by fluorescence microplate based assay; format: functional; conditions: TMC 724, ATCC-25291, 144 h, time 6 day
[7] = tested on: Mycobacterium tuberculosis; experiment: Bactericidal activity against replicating Mycobacterium tuberculosis H37Rv assessed as reduction in colony forming unit measured at 2 to 4 times of MIC after 1 to 2 weeks; format: functional; conditions: time 1-2 weeks
Method in brief: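 Mid-log H37Rv in 7H9-GTy-OADC diluted to OD600 0.02 (~1×10⁶ cfu/mL) and exposed to compound in 96-well replica plates for 1 or 2 weeks. For the 3 lowest concentrations without visible growth, serial 10-fold dilutions plated on 7H11-OADC and cfu counted over 6 weeks at 37°C. Four independent experiments; log10 cfu/mL ± SD.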

Staphylococcus aureus = experiment: Antibiotic activity against Staphylococcus aureus SH1000 assessed as reduction in bacterial cell growth by measuring resazurin reduction incubated for 6 days by fluorescence microplate based assay; format: functional; conditions: SH1000, 144 h, time 6 day
Method in brief: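 E. coli BW25113, E. coli ΔtolC and S. aureus SH1000 were cultured and tested in cation-adjusted Mueller Hinton II broth. Viability was read by adding resazurin and measuring resorufin fluorescence at Ex 530 nm / Em 590 nm.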

[8] = tested on: Mycobacterium tuberculosis; experiment: Bactericidal activity against Non-replicating Mycobacterium tuberculosis ss18b-lux model assessed as decrease in luminescence at 10 to 10000 nM; format: functional, organism-based; conditions: dose 10-10000 nM, TDE = time-dependent effect
Method in brief: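 Non-replicating streptomycin-starved 18b-lux (14-day starvation) diluted to OD600 0.15 in white 96-well plates with compound and incubated at 37°C. Luminescence read on days 1, 2, 5 and 7 and expressed relative to no-antibiotic controls (n ≥ 3).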

[9] = Toxicity in noninfected zebrafish larvae assessed as larval development; set-up: species or system Danio rerio; conditions: in vivo
[10] = tested on: Mycobacterium tuberculosis; experiment: Bactericidal activity against Non-replicating Mycobacterium tuberculosis ss18b-lux assessed as bacterial killing by measuring CFU after 1 week; format: functional, organism-based; conditions: time 1.0 weeks, DDE = dose-dependent effect
Method in brief: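 Streptomycin-dependent 18b-lux starved of streptomycin for 14 days (OD600 reset to 0.2 on days 7 and 13) to become non-replicating. Diluted to OD600 0.15 on dispensed compound and held at 37°C. On day 7, active wells plated on 7H11-OADC with 50 µg/mL streptomycin and incubated up to 8 weeks for cfu.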

Mycobacterium marinum [11] = experiment: In vivo antimycobacterial efficacy in Mycobacterium marinum expressing Wasabi infected zebrafish larvae assessed as prolongation of survival treated for 4 days after 1 day post infection; format: functional, organism-based; conditions: dose 0.3-1.2 µM, time 4.0 day, DDE = dose-dependent effect
Method in brief: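 Golden mutant or Tg(mpeg1:mCherry) zebrafish embryos were dechorionated and anaesthetised in 0.016% tricaine. At 30 hpf, 2–3 nL containing about 200–250 cfu of Wasabi-expressing M. marinum M (pTEC15) was injected into the caudal vein. The inoculum was confirmed by plating on 7H10. Embryos were kept in E3 at 28.5 °C, 12 per well, to follow infection and survival.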

[12] = Octanol/PBS partition coefficient, logD of compound at pH 7.4 measured after 2 hrs by shake flask method; format: physicochemical; conditions: octanol/water, pH 7.4, 2 h
Method in brief: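 A 10 mM DMSO stock was diluted 50-fold into 1:1 octanol:PBS pH 7.4 and shaken gently for 2 h at room temperature. Each phase was diluted 50-fold in MeOH and quantified by LC-MS/MS. LogD = log of the octanol/PBS concentration ratio from mass signals. Run in triplicate.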

Acinetobacter baumannii = experiment: Antibiotic activity against Acinetobacter baumannii LMG-17978 assessed as reduction in bacterial cell growth by measuring resazurin reduction incubated for 6 days by fluorescence microplate based assay; format: functional; conditions: LMG-17978, 144 h, time 6 day
[13] = tested on: Mycolicibacterium smegmatis; experiment: Antibiotic activity against Mycobacterium smegmatis mc2155 assessed as reduction in bacterial cell growth by measuring resazurin reduction incubated for 6 days by fluorescence microplate based assay; format: functional; conditions: mc2155, 144 h, time 6 day

CC(C)[C@H]1CO[C@]23CCN(Cc4ccc(C(F)(F)F)cc4)C[C@H]2CCC(=O)N13
Time (Mycobacterium marinum [1]): 3 days | Activity (Mycobacterium marinum [2]): Active | IC50 [3]: 460 nM | inhibition [4]: Active | MIC (Mycobacterium marinum [5]): 0.19 µM (≈ 0.0753 µg/mL) | MIC (Pseudomonas aeruginosa): > 100 µM | IC50 [6]: 59 nM | MIC (Mycobacterium avium): 0.55 µM (≈ 0.218 µg/mL) | Activity [7]: 0.8 log10CFU | MIC (Staphylococcus aureus): > 100 µM | Activity [8]: Tde | Activity [9]: Non-Toxic | Activity [10]: Dde | Activity (Mycobacterium marinum [11]): Dde | logD [12]: 3.4 | MIC (Acinetobacter baumannii): > 100 µM | MIC [13]: 1.3 µM (≈ 0.515 µg/mL)
